# Laboratory results published in ChEMBL document CHEMBL3414425, “Synthesis and biological evaluation of new imidazo[2,1-b][1,3,4]thiadiazole-benzimidazole derivatives” (Eur J Med Chem, 2015).
# The source made the active and inactive calls. The calls are words filed in the database; no cut-off is given here.
# Columns and labels:
# [1] = tested on: Staphylococcus aureus; assay: Antibacterial activity against Staphylococcus aureus at 1 mg/ml incubated for 18 hrs by well plate technique; type: functional; settings: for zone of inhibition at 1000 µg/mL: read-out: DIZ
# How it was run: (§1)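 Bacteria kept on nutrient agar at 37 °C, grown statically in nutrient broth (start ~10-100 cfu/mL) at 37 °C for 18-24 h. Suspensions diluted in saline and spread on nutrient agar, then wells cut with a cork borer. Compound in DMSO at 1 or 0.5 mg/mL added to wells, 37 °C, 18 h. Inhibition zone diameter measured minus DMSO value; triplicate; streptomycin standard.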
# [2] = tested on: Pseudomonas aeruginosa; assay: Antibacterial activity against Pseudomonas aeruginosa at 1 mg/ml incubated for 18 hrs by well plate technique; type: functional; settings: for zone of inhibition at 1000 µg/mL: read-out: DIZ; how it was run: as §1
# [3] = tested on: Candida albicans; assay: Antifungal activity against Candida albicans at 0.5 mg/ml incubated for 3 days; type: functional; settings: for zone of inhibition at 500 µg/mL: 72 h, read-out: IZ
# How it was run: (§2)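 Well plate method on potato dextrose agar. Fungal stock suspended in distilled water with Tween 80 and swabbed over plates. Samples in DMSO at 1 and 0.5 mg/mL added to wells, incubated 25 °C for 3 days, then scored for inhibition zones; fluconazole standard.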
# [4] = tested on: Aspergillus flavus; assay: Antifungal activity against Aspergillus flavus at 0.5 mg/ml incubated for 3 days; type: functional; settings: for zone of inhibition at 500 µg/mL: 72 h, read-out: IZ; how it was run: as §2
# [5] = tested on: Chrysosporium keratinophilum; assay: Antifungal activity against Chrysosporium keratinophilum at 1 mg/ml incubated for 3 days; type: functional; settings: for zone of inhibition at 1000 µg/mL: 72 h, read-out: IZ; how it was run: as §2
# [6] = Antioxidant activity assessed as DPPH radical scavenging activity incubated for 10 mins by UV-visible spectrometry; type: physicochemical
# How it was run: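 DPPH free-radical scavenging; absorbance read at 517 nm against a methanol blank. % scavenging = (A control − A sample)/A control × 100.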
# [7] = tested on: Escherichia coli; assay: Antibacterial activity against Escherichia coli at 1 mg/ml incubated for 18 hrs by well plate technique; type: functional; settings: for zone of inhibition at 1000 µg/mL: read-out: DIZ; how it was run: as §1
# [8] = tested on: Escherichia coli; assay: Antibacterial activity against Escherichia coli at 0.5 mg/ml incubated for 18 hrs by well plate technique; type: functional; settings: for zone of inhibition at 500 µg/mL: read-out: DIZ; how it was run: as §1
# [9] = tested on: Pseudomonas aeruginosa; assay: Antibacterial activity against Pseudomonas aeruginosa at 0.5 mg/ml incubated for 18 hrs by well plate technique; type: functional; settings: for zone of inhibition at 500 µg/mL: read-out: DIZ; how it was run: as §1
# [10] = tested on: Salmonella typhi; assay: Antibacterial activity against Salmonella typhi at 0.5 mg/ml incubated for 18 hrs by well plate technique; type: functional, Salmonella enterica subsp. enterica serovar Typhi; settings: for zone of inhibition at 500 µg/mL: Salmonella enterica, read-out: DIZ; for diameter of the inhibition zone (DIZ): Salmonella enterica subsp. enterica serovar Typhi
# How it was run: (§3)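 Well diffusion on nutrient agar; strains kept on nutrient agar at 37 °C, grown statically in nutrient broth 18-24 h at 37 °C, diluted in saline, 0.1 ml spread per plate. Compounds in DMSO at 1 and 0.5 mg/mL added to cork-bored wells; 18 h at 37 °C. Inhibition zone diameter measured, DMSO value subtracted; triplicate; streptomycin reference.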
# [11] = tested on: Salmonella typhi; assay: Antibacterial activity against Salmonella typhi at 1 mg/ml incubated for 18 hrs by well plate technique; type: functional, Salmonella enterica subsp. enterica serovar Typhi; settings: for zone of inhibition at 1000 µg/mL: Salmonella enterica, read-out: DIZ; for diameter of the inhibition zone (DIZ): Salmonella enterica subsp. enterica serovar Typhi; how it was run: as §3
# [12] = tested on: Chrysosporium keratinophilum; assay: Antifungal activity against Chrysosporium keratinophilum at 0.5 mg/ml incubated for 3 days; type: functional; settings: for zone of inhibition at 500 µg/mL: 72 h, read-out: IZ; how it was run: as §2
# [13] = tested on: Candida albicans; assay: Antifungal activity against Candida albicans at 1 mg/ml incubated for 3 days; type: functional; settings: for zone of inhibition at 1000 µg/mL: 72 h, read-out: IZ; how it was run: as §2
# [14] = tested on: Aspergillus flavus; assay: Antifungal activity against Aspergillus flavus at 1 mg/ml incubated for 3 days; type: functional; settings: for zone of inhibition at 1000 µg/mL: 72 h, read-out: IZ; how it was run: as §2
# [15] = tested on: Staphylococcus aureus; assay: Antibacterial activity against Staphylococcus aureus at 0.5 mg/ml incubated for 18 hrs by well plate technique; type: functional; settings: for zone of inhibition at 500 µg/mL: read-out: DIZ; how it was run: as §1
# [16] = tested on: Mycobacterium tuberculosis; assay: Antitubercular activity against Mycobacterium tuberculosis H37Rv ATCC 27294/XDR-TB incubated for 28 days by agar dilution method; type: functional; settings: 672 h
# How it was run: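 Agar dilution: two-fold dilutions in Middlebrook 7H11 agar with OADC. Inoculum from fresh 7H11/OADC slants adjusted to 1 mg/mL wet weight in 0.05% Tween 80 saline, diluted 10^-2 (~10⁷ cfu/mL); 5 µL spotted per tube. Incubated 37 °C; MIC, lowest concentration fully inhibiting growth, read after 28 days, in triplicate.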
Compound,zone of inhibition at 1000 µg/mL [1] [mm],zone of inhibition at 1000 µg/mL [2] [mm],zone of inhibition at 500 µg/mL [3] [mm],zone of inhibition at 500 µg/mL [4] [mm],zone of inhibition at 1000 µg/mL [5] [mm],inhibition (INH) [6] [%],zone of inhibition at 1000 µg/mL [7] [mm],zone of inhibition at 500 µg/mL [8] [mm],zone of inhibition at 500 µg/mL [9] [mm],zone of inhibition at 500 µg/mL [10] [mm],zone of inhibition at 1000 µg/mL [11] [mm],zone of inhibition at 500 µg/mL [12] [mm],zone of inhibition at 1000 µg/mL [13] [mm],zone of inhibition at 1000 µg/mL [14] [mm],zone of inhibition at 500 µg/mL [15] [mm],MIC [16] [µg/mL],other results
Cc1nn2c(-c3nc4ccccc4[nH]3)c(-c3ccc(Cl)cc3)nc2s1,4,5,4,5,7,28.8,4,3,3,1,3,6,6,6,3,25,–
CN[C@@H]1[C@H](O[C@H]2[C@H](O[C@H]3[C@H](O)[C@@H](O)[C@H](N=C(N)N)[C@@H](O)[C@@H]3N=C(N)N)O[C@@H](C)[C@]2(O)C=O)O[C@@H](CO)[C@H](O)[C@H]1O [STREPTOMYCIN],16.8,16.7,–,–,–,–,18.6,14.3,13.6,15.7,17.2,–,–,–,12.5,–,–
COc1ccc(-c2nc3sc(C)nn3c2-c2nc3cc([N+](=O)[O-])ccc3[nH]2)cc1,–,–,1,1,3,22.6,–,–,–,–,–,2,2,2,–,12.5,diameter of the inhibition zone (DIZ) [1]: inactive; diameter of the inhibition zone (DIZ) [2]: inactive; diameter of the inhibition zone (DIZ) [7]: inactive; diameter of the inhibition zone (DIZ) [8]: inactive; diameter of the inhibition zone (DIZ) [9]: inactive; diameter of the inhibition zone (DIZ) [10]: inactive; diameter of the inhibition zone (DIZ) [11]: inactive; diameter of the inhibition zone (DIZ) [15]: inactive
COc1ccc(-c2nc3sc(-c4ccc(F)cc4)nn3c2-c2nc3cc([N+](=O)[O-])ccc3[nH]2)cc1,5,6,2,3,4,30.8,5,3,3,3,4,2,5,5,3,12.5,–
CC[C@@H](CO)NCCN[C@@H](CC)CO [ETHAMBUTOL],–,–,–,–,–,–,–,–,–,–,–,–,–,–,–,3.13,–
COc1ccc(-c2nc3sc(-c4ccccc4Cl)nn3c2-c2nc3cc([N+](=O)[O-])ccc3[nH]2)cc1,–,–,–,–,–,22.1,–,–,–,–,–,–,–,–,–,50,diameter of the inhibition zone (DIZ) [1]: inactive; diameter of the inhibition zone (DIZ) [2]: inactive; inhibition zone (IZ) [3]: inactive; inhibition zone (IZ) [4]: inactive; inhibition zone (IZ) [5]: inactive; diameter of the inhibition zone (DIZ) [7]: inactive; diameter of the inhibition zone (DIZ) [8]: inactive; diameter of the inhibition zone (DIZ) [9]: inactive; diameter of the inhibition zone (DIZ) [10]: inactive; diameter of the inhibition zone (DIZ) [11]: inactive; inhibition zone (IZ) [12]: inactive; inhibition zone (IZ) [13]: inactive; inhibition zone (IZ) [14]: inactive; diameter of the inhibition zone (DIZ) [15]: inactive
NC(=O)c1cnccn1 [PYRAZINAMIDE],–,–,–,–,–,–,–,–,–,–,–,–,–,–,–,50,–
COc1ccc(-c2nc3sc(-c4ccc(C)cc4)nn3c2-c2nc3cc([N+](=O)[O-])ccc3[nH]2)cc1,–,–,–,–,–,25.1,–,–,–,–,–,–,–,–,–,12.5,diameter of the inhibition zone (DIZ) [1]: inactive; diameter of the inhibition zone (DIZ) [2]: inactive; inhibition zone (IZ) [3]: inactive; inhibition zone (IZ) [4]: inactive; inhibition zone (IZ) [5]: inactive; diameter of the inhibition zone (DIZ) [7]: inactive; diameter of the inhibition zone (DIZ) [8]: inactive; diameter of the inhibition zone (DIZ) [9]: inactive; diameter of the inhibition zone (DIZ) [10]: inactive; diameter of the inhibition zone (DIZ) [11]: inactive; inhibition zone (IZ) [12]: inactive; inhibition zone (IZ) [13]: inactive; inhibition zone (IZ) [14]: inactive; diameter of the inhibition zone (DIZ) [15]: inactive
Cc1ccc(-c2nc3sc(C)nn3c2-c2nc3cc(Cl)ccc3[nH]2)cc1,10,9,1,1,2,30.6,8,5,6,7,8,–,4,3,7,50,inhibition zone (IZ) [12]: inactive
COc1ccc(-c2nc3sc(-c4ccc(C)cc4)nn3c2-c2nc3ccccc3[nH]2)cc1,–,–,–,–,–,21.6,–,–,–,–,–,–,–,–,–,12.5,diameter of the inhibition zone (DIZ) [1]: inactive; diameter of the inhibition zone (DIZ) [2]: inactive; inhibition zone (IZ) [3]: inactive; inhibition zone (IZ) [4]: inactive; inhibition zone (IZ) [5]: inactive; diameter of the inhibition zone (DIZ) [7]: inactive; diameter of the inhibition zone (DIZ) [8]: inactive; diameter of the inhibition zone (DIZ) [9]: inactive; diameter of the inhibition zone (DIZ) [10]: inactive; diameter of the inhibition zone (DIZ) [11]: inactive; inhibition zone (IZ) [12]: inactive; inhibition zone (IZ) [13]: inactive; inhibition zone (IZ) [14]: inactive; diameter of the inhibition zone (DIZ) [15]: inactive
COc1ccc(-c2nc3sc(-c4ccccc4)nn3c2-c2nc3cc([N+](=O)[O-])ccc3[nH]2)cc1,4,5,–,1,4,23.4,4,3,3,3,6,2,3,3,2,50,inhibition zone (IZ) [3]: inactive
Cc1ccc(-c2nn3c(-c4nc5ccccc5[nH]4)c(-c4ccc(F)cc4)nc3s2)cc1,14,13,4,4,5,22.6,13,9,10,13,15,3,6,6,11,12.5,–
Cc1nn2c(-c3nc4cc(Cl)ccc4[nH]3)c(-c3ccc(F)cc3)nc2s1,9,13,7,5,8,39.5,11,8,10,7,10,6,9,7,6,25,–
NNC(=O)c1ccncc1 [ISONIAZID],–,–,–,–,–,–,–,–,–,–,–,–,–,–,–,0.1,–
OC(Cn1cncn1)(Cn1cncn1)c1ccc(F)cc1F [FLUCONAZOLE],–,–,20,10,16,–,–,–,–,–,–,14,23,14,–,–,–
Cc1cc(C(C)(C)C)c(O)c(C(C)(C)C)c1 [BUTYLATED HYDROXYTOLUENE],–,–,–,–,–,88.6,–,–,–,–,–,–,–,–,–,–,–
